The subject of experiment [1] is QGY-7703. As to the kind of experiment: Induction of endoplasmic reticulum stress in human QGY-7703 cells assessed as increase in bip protein expression incubated for 12 hrs by Western blot analysis. The format is functional, cell-based. The settings on record: dose 0.5-2 µM. In short, it runs like this:
(§1)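 HepG2, QGY-7703 and SMMC-7721 treated with graded concentrations for 12 h. Lysed in RIPA with inhibitors; 40-80 µg protein separated by SDS-PAGE, blotted to nitrocellulose, blocked 1 h in 5% milk, primary antibodies overnight (LC3, Beclin1, Bip, CHOP, TRB3), HRP secondaries, chemiluminescence.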

Experiment [2] has as its system HepG2. Nature of the experiment: Induction of apoptosis in human HepG2 cells assessed as early apoptotic cells at 1 uM incubated for 12 hrs by Annexin V-FITC/PI staining based flow cytometry (reference value: 3.99%). The format is functional. (In flow cytometry, cells or beads pass a laser one at a time.)
The subject of experiment [3] is HepG2. As to the kind of experiment: Induction of apoptosis in human HepG2 cells transfected with shRNA assessed as early apoptotic cells at 2 uM incubated for 12 hrs by Annexin V-FITC/PI staining based flow cytometry (reference value: 5.09%). The format is functional.
Experiment [4] relates to HepG2. As to the kind of experiment: Induction of endoplasmic reticulum stress in human HepG2 cells transfected with shNur77 assessed as increase in PDI protein expression at 2 uM incubated for 6 hrs by confocal microsocopic analysis. The format is functional, cell-based. In a few lines: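 HepG2, or HepG2 plus shNur77 HepG2, treated with 2.0 µM for 6 h, fixed in 4% paraformaldehyde 20 min, permeabilised 0.1% Triton X-100, blocked in 5% BSA, stained with PDI antibody and imaged by confocal fluorescence microscopy.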

Experiment [5] relates to QGY-7703. As to the kind of experiment: Induction of apoptosis in human QGY-7703 cells assessed as increase in cleaved PARP level at 0.5 to 2 uM incubated for 12 hrs by Western blot analysis. The format is functional, cell-based. The settings on record: dose 0.5-2 µM. In a few lines:
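QGY-7703 (RPMI 1640, 10% FBS) and SMMC-7721 (DMEM) cells at 37 °C, 5% CO2, treated with graded concentrations for 12 h. RIPA lysates (40-80 µg protein) run on SDS-PAGE, transferred to nitrocellulose, immunoblotted for cleaved PARP; chemiluminescence read-out.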

Experiment [6] deals with HepG2. Nature of the experiment: Induction of autophagy in human HepG2 cells assessed as increase in LC3-II expression measured after 12 hrs by Western blot analysis. The format is functional, cell-based. The settings on record: dose 0.5-2 µM. In short, it runs like this:
as §1

For experiment [7], the system named is HepG2. As to the kind of experiment: Antiproliferative activity against human HepG2 cells assessed as reduction in cell viability at 2 uM by MTT assay. The format is functional, cell-based. The conditions noted are these: time 12-48 hrs, TDE = time-dependent effect. In a few lines:
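Cells treated with 2.0 µM over a time course; viability read by MTT. HepG2, SMMC-7721 kept in DMEM, QGY-7703 in RPMI 1640, with 10% FBS at 37 °C and 5% CO2.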
(In general: Formazan colour is commonly taken as a measure of viable cells.)

Experiment [8] relates to HepG2. Nature of the experiment: Upregulation of Nur77 expression in human HepG2 cells at 2 uM incubated for 6 hrs by Western blot analysis. The format is functional, cell-based. In a few lines:
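HepG2, QGY-7703 and SMMC-7721 cells treated with the indicated concentrations for 6 h. HepG2 also given 2.0 µM over a time course. Lysis in RIPA with protease and phosphatase inhibitors; 40-80 µg protein by SDS-PAGE, nitrocellulose transfer. Membranes blocked with 5% milk, primary antibody overnight, HRP secondary, chemiluminescence. GAPDH as loading control.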
Background: Immunoblotting shows a protein as a band on a membrane.

The test system of experiment [9] is Mus musculus. As to the kind of experiment: Upregulation of Nur77 expression in tumor tissue of BALB/c mouse xenografted with human HepG2 cells at 10 to 20 mg/kg/day, ip administered for 15 days by immunohistochemical analysis. The format is functional, organism-based. The settings on record: dose 10-20 mg/kg/day, time 15.0 day. In a few lines:
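Tumours taken from HepG2 xenograft mice after 15 days of daily i.p. dosing (10 or 20 mg/kg) or vehicle. Fixed in 4% paraformaldehyde, paraffin-embedded, cut into 5 µm sections. Immunostained with anti-Nur77 at 1:200.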

Experiment [10] relates to HepG2. As to the kind of experiment: Induction of morphological changes in human HepG2 cells assessed as cell shrinkage at 1 to 2 uM incubated for 6 to 12 hrs by phase contrast microscopic analysis. The settings on record: dose 1-2 µM, time 6-12 hrs. The format is functional, cell-based. In a few lines:
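HepG2 cells given graded concentrations; morphology monitored at set time points by phase-contrast optical microscopy.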

For experiment [11], the system named is HepG2. Nature of the experiment: Induction of apoptosis in human HepG2 cells assessed as Bax/Bcl-2 ratio at 2 uM pretreated with autophagy inhibitor, 3-methyladenine for 2 hrs followed by incubation with compound for 12 hrs by Western blot analysis. The format is functional, cell-based.
The subject of experiment [12] is HepG2. Nature of the experiment: Disruption of mitochondrial membrane potential in human HepG2 cells transfected with shNur77 assessed as green fluorescence intensity at 2 uM incubated for 12 hrs by JC-1 staining based flow cytometry (reference value: 44890 units). The format is functional.
The subject of experiment [13] is HepG2. As to the kind of experiment: Induction of apoptosis in human HepG2 cells transfected with shNur77 assessed as increase in cleaved PARP level at 2 uM incubated for 12 hrs by Western blot analysis. The format is functional, cell-based. In a few lines:
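HepG2 carrying scrambled or Nur77 shRNA exposed to 2.0 µM for 12 h. RIPA lysates with protease/phosphatase inhibitors, 40-80 µg protein by BCA resolved on SDS-PAGE, moved to nitrocellulose, milk-blocked, probed overnight for PARP cleavage and Nur77 with HRP secondaries, chemiluminescent detection.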

Experiment [14] relates to HepG2. Nature of the experiment: Induction of endoplasmic reticulum stress in human HepG2 cells assessed as increase in bip expression at 2 uM measured after 1 to 4 hrs by Western blot analysis. The conditions noted are these: time 1-4 hrs. The format is functional, cell-based. In short, it runs like this:
(§2)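 HepG2 exposed to 2.0 µM over a time course; Nur77, Bip, p-EIF2a, TRB3 and LC3 levels followed by Western blot of RIPA lysates.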

The test system of experiment [15] is HepG2. As to the kind of experiment: Induction of autophagy in human HepG2 cells assessed as increase in LC3-II expression at 2 uM measured after 4 to 6 hrs by Western blot analysis. The format is functional, cell-based. The conditions noted are these: time 4-6 hrs. In short, it runs like this:
as §2

Experiment [16] deals with Nuclear receptor subfamily 4immunitygroup A member 1 (Homo sapiens, UniProt P22736). As to the kind of experiment: Modulation of Nur77 in human HepG2 cells assessed as induction of Nur77 translocation into cytoplasm from nucleus by measuring decrease in protein expression in nucleus at 2 uM by western blot analysis. The format is subcellular. The settings on record: filed as modulator, time 1-8 hrs, TDE = time-dependent effect. In a few lines: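 HepG2 given 2.0 µM for set times; cells swollen 10 min on ice in HEPES/NaCl/EDTA/CaCl2/MgCl2 buffer, 0.1% NP40 added, spun 15000 rpm 3 min at 4 °C giving cytoplasmic supernatant; pellet extracted in RIPA. Fractions blotted for Nur77, with PARP (nuclear) and tubulin (cytoplasmic) as loading controls.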
Nuclear receptor subfamily 4immunitygroup A member 1, sequence (P22736 whole entry): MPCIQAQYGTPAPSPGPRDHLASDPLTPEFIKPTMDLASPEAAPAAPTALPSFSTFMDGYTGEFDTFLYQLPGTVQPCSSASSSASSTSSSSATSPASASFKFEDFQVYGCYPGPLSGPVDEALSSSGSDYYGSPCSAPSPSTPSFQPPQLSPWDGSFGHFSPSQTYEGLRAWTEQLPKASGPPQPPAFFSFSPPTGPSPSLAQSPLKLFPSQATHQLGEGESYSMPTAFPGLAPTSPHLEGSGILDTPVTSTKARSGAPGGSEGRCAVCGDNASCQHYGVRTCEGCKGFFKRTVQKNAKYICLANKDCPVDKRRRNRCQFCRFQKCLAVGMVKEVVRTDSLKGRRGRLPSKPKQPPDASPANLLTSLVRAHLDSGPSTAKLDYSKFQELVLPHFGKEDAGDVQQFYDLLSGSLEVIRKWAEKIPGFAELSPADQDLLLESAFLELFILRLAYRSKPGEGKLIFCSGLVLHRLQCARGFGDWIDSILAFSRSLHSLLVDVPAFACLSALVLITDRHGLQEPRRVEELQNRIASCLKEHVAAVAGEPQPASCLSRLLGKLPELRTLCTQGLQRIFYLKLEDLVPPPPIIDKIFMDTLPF

Experiment [17] relates to HepG2. Nature of the experiment: Induction of endoplasmic reticulum stress in human HepG2 cells assessed as increase in TRB3 protein expression incubated for 12 hrs by Western blot analysis. The settings on record: dose 0.5-2 µM. The format is functional, cell-based. In short, it runs like this:
as §1

Activity calls are given as the source filed them. The rule behind the calls is not given here.

For the compound `COc1cccc2c(Nc3ccc4[nH]c(C(=O)N/N=C/c5ccc(SC)cc5)cc4c3)cc(C)nc12`, the Activity result is “Dose-dependent effect” in experiment [1]; 18.5% in [2]; 16.2% in experiment [3]; “Dose-dependent effect” in experiment [5]; “Dose-dependent effect” in experiment [6]; “Tde” in experiment [7]. The values for the Activity in experiment [12], in experiment [16] and in experiment [17] were 52452 U, “Tde” and “Dose-dependent effect”, respectively. Besides, the result in experiment [4], in experiment [11] and in experiment [13] was inactive. The result in experiment [8], in experiment [9], in [10], in [14] and in experiment [15] was Active.

Source of the values: ChEMBL document CHEMBL4765399, “Design, synthesis, and biological evaluation of 5-((8-methoxy-2-methylquinolin-4-yl)amino)-1H-indole-2-carbohydrazide derivatives as novel Nur77 modulators” (Eur J Med Chem, 2020).
